From ChEMBL document CHEMBL5303300, “EUbOPEN Chemogenomics Library - Multiplex” (2023)
“And” between values parts separate entries of the source, which are not always exact repeats. Equal entries are not always repeated.

Key:
[1] = test system: Fibroblast; test: Multiplex assay against human fibroblast; assay type: toxicity, cell-based; conditions: number of replicates 2
Procedure, shortened: (§1)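 Hoechst33342, BioTracker Green Microtubule Cytoskeleton Dye, MitoTracker Red and Annexin V Alexa Fluor 680 were added to live cells at seeding, and imaging on a CQ1 microscope at 37°C and 5% CO2 followed compound addition. Gating by CellPathfinder machine learning separated cells into Hoechst high-intensity objects or normal cells, then normal cells into healthy, pyknosed or fragmented nuclei, then pyknosed cells into mitotic or apoptotic. Per cents of healthy-nucleus cells are reported for the tubulin, mitochondrial-mass and membrane-permeability phenotypes.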

[2] = test system: HEK-293T; test: Multiplex assay against HEK293T; assay type: toxicity, cell-based; conditions: human, number of replicates 2; procedure, shortened: as §1
[3] = 12 h, 1 µM, compound concentration 1 uM
[4] = 12 h, 10 µM, compound concentration 10 uM
[5] = 24 h, 1 µM, compound concentration 1 uM
[6] = 24 h, 10 µM, compound concentration 10 uM
[7] = 48 h, 1 µM, compound concentration 1 uM
[8] = 48 h, 10 µM, compound concentration 10 uM

With `CN(C)C/C=C/C(=O)Nc1ccc(C(=O)N2CCCC(Nc3ncc(Cl)c(-c4c[nH]c5ccccc45)n3)C2)cc1` (configuration not stated) the “Population Apoptotic (%)” value [1, 3] was 40% and 56%, the “Population Fragmented Nuclei (%)” value [1, 3] was 10% and 12% and the “Population Healthy Nuclei (%)” value [1, 3] was 68% and 67%. For the same compound, the “Population Hoechst High Intensity Objects (%)” value [1, 3] was 0%, the “Population Membrane Permeable-Phenotype (%)” value [1, 3] was 3% and 5% and the “Population Mitochondria Different-Phenotype (%)” value [1, 3] was 0% and 2%. For the same compound, the “Population Mitotic Cells (%)” value [1, 3] was 59% and 43%, the “Population Normal (%)” value [1, 3] was 99% and 100% and the “Population Pyknosed Nuclei (%)” value [1, 3] was 21% and 20%. For the same compound, the “Population Tubulin-Different-Phenotype (%)” value [1, 3] was 11% and 13%, the “Total Cell Count” value [1, 3] was 174 and 157 and the “Population Apoptotic (%)” value [1, 4] was 63% and 53%. The “Population Fragmented Nuclei (%)” value [1, 4] was 10% and 20%, the “Population Healthy Nuclei (%)” value [1, 4] was 42% and 50% and the “Population Hoechst High Intensity Objects (%)” value [1, 4] was 0%. For the same compound, the “Population Membrane Permeable-Phenotype (%)” value [1, 4] was 0% and 9%, the “Population Mitochondria Different-Phenotype (%)” value [1, 4] was 21% and 24% and the “Population Mitotic Cells (%)” value [1, 4] was 36% and 46%. For the same compound, the “Population Normal (%)” value [1, 4] was 99%, the “Population Pyknosed Nuclei (%)” value [1, 4] was 46% and 29% and the “Population Tubulin-Different-Phenotype (%)” value [1, 4] was 78% and 70%. For the same compound, the “Total Cell Count” value [1, 4] was 131 and 175, the “Population Apoptotic (%)” value [1, 5] was 76% and 71% and the “Population Fragmented Nuclei (%)” value [1, 5] was 17% and 12%. The “Population Healthy Nuclei (%)” value [1, 5] was 49% and 56%, the “Population Hoechst High Intensity Objects (%)” value [1, 5] was 0% and the “Population Membrane Permeable-Phenotype (%)” value [1, 5] was 10% and 8%. For the same compound, the “Population Mitochondria Different-Phenotype (%)” value [1, 5] was 2% and 1%, the “Population Mitotic Cells (%)” value [1, 5] was 23% and 28% and the “Population Normal (%)” value [1, 5] was 100%. The “Population Pyknosed Nuclei (%)” value [1, 5] was 33% and 31%, the “Population Tubulin-Different-Phenotype (%)” value [1, 5] was 18% and 19% and the “Total Cell Count” value [1, 5] was 151 and 166. For the same compound, the “Population Apoptotic (%)” value [1, 6] was 78% and 64%, the “Population Fragmented Nuclei (%)” value [1, 6] was 8% and 14% and the “Population Healthy Nuclei (%)” value [1, 6] was 30% and 41%. For the same compound, the “Population Hoechst High Intensity Objects (%)” value [1, 6] was 1%, the “Population Membrane Permeable-Phenotype (%)” value [1, 6] was 2% and 8% and the “Population Mitochondria Different-Phenotype (%)” value [1, 6] was 43% and 36%. The “Population Mitotic Cells (%)” value [1, 6] was 21% and 35%, the “Population Normal (%)” value [1, 6] was 98% and the “Population Pyknosed Nuclei (%)” value [1, 6] was 61% and 43%. The “Population Tubulin-Different-Phenotype (%)” value [1, 6] was 72% and 71%, the “Total Cell Count” value [1, 6] was 125 and 173 and the “Population Apoptotic (%)” value [1, 7] was 79% and 85%. For the same compound, the “Population Fragmented Nuclei (%)” value [1, 7] was 11% and 14%, the “Population Healthy Nuclei (%)” value [1, 7] was 47% and 50% and the “Population Hoechst High Intensity Objects (%)” value [1, 7] was 0%. For the same compound, the “Population Membrane Permeable-Phenotype (%)” value [1, 7] was 19% and 17%, the “Population Mitochondria Different-Phenotype (%)” value [1, 7] was 1% and 5% and the “Population Mitotic Cells (%)” value [1, 7] was 20% and 14%. The “Population Normal (%)” value [1, 7] was 100% and 99%, the “Population Pyknosed Nuclei (%)” value [1, 7] was 41% and 35% and the “Population Tubulin-Different-Phenotype (%)” value [1, 7] was 27% and 20%. The “Total Cell Count” value [1, 7] was 161 and 139, the “Population Apoptotic (%)” value [1, 8] was 92% and 87% and the “Population Fragmented Nuclei (%)” value [1, 8] was 11% and 14%. The “Population Healthy Nuclei (%)” value [1, 8] was 15% and 21%, the “Population Hoechst High Intensity Objects (%)” value [1, 8] was 0% and the “Population Mitochondria Different-Phenotype (%)” value [1, 8] was 22% and 28%. For the same compound, the “Population Mitotic Cells (%)” value [1, 8] was 7% and 12%, the “Population Normal (%)” value [1, 8] was 99% and the “Population Pyknosed Nuclei (%)” value [1, 8] was 73% and 63%. For the same compound, the “Population Tubulin-Different-Phenotype (%)” value [1, 8] was 83% and 74%, the “Total Cell Count” value [1, 8] was 117 and 161 and the “Population Apoptotic (%)” value [2, 3] was 55% and 71%. For the same compound, the “Population Fragmented Nuclei (%)” value [2, 3] was 6% and 2%, the “Population Healthy Nuclei (%)” value [2, 3] was 72% and 69% and the “Population Hoechst High Intensity Objects (%)” value [2, 3] was 14% and 16%. For the same compound, the “Population Membrane Permeable-Phenotype (%)” value [2, 3] was 3% and 1%, the “Population Mitochondria Different-Phenotype (%)” value [2, 3] was 63% and 58% and the “Population Mitotic Cells (%)” value [2, 3] was 44% and 28%. The “Population Normal (%)” value [2, 3] was 85% and 83%, the “Population Pyknosed Nuclei (%)” value [2, 3] was 20% and 28% and the “Population Tubulin-Different-Phenotype (%)” value [2, 3] was 83% and 79%. The “Total Cell Count” value [2, 3] was 354 and 300, the “Population Apoptotic (%)” value [2, 4] was 69% and 84% and the “Population Fragmented Nuclei (%)” value [2, 4] was 5% and 11%. The “Population Healthy Nuclei (%)” value [2, 4] was 67% and 68%, the “Population Hoechst High Intensity Objects (%)” value [2, 4] was 29% and 21% and the “Population Membrane Permeable-Phenotype (%)” value [2, 4] was 5% and 2%. For the same compound, the “Population Mitochondria Different-Phenotype (%)” value [2, 4] was 63% and 70%, the “Population Mitotic Cells (%)” value [2, 4] was 30% and 15% and the “Population Normal (%)” value [2, 4] was 70% and 78%. The “Population Pyknosed Nuclei (%)” value [2, 4] was 26% and 20%, the “Population Tubulin-Different-Phenotype (%)” value [2, 4] was 88% and 85% and the “Total Cell Count” value [2, 4] was 280 and 375. For the same compound, the “Population Apoptotic (%)” value [2, 5] was 73% and 75%, the “Population Fragmented Nuclei (%)” value [2, 5] was 6% and 5% and the “Population Healthy Nuclei (%)” value [2, 5] was 75% and 74%. For the same compound, the “Population Hoechst High Intensity Objects (%)” value [2, 5] was 17% and 19% and the “Population Membrane Permeable-Phenotype (%)” value [2, 5] was 2% and 0%.
